ChEMBL document CHEMBL1129639, “Synthesis and cardiotonic activity of novel pyrimidine derivatives: crystallographic and quantum chemical studies” (J Med Chem, 1996)

Columns and labels:
[1] = organism: Cavia porcellus; experiment: Ionotropic Response to 8-Phenyltheophylline (10e-4 M) in Electrically driven Left atrium from Resperpine-Treated Guinea pigs at the concentration of 10E-4 M; type: functional, Cardiac atrium
How it was run: (§1)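 Electrically driven left atrium from reserpine-treated guinea pigs, 29 °C, pH 7.5. Cumulative 8-phenyltheophylline concentration-effect curves were run without or with 3 × 10^-5 to 3 × 10^-4 M test compound (DMSO). Developed tension given as % variation from control. Mean ± SEM of four assays from four experiments; Student's t-test against the 8-phenyltheophylline-only atrium.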

[2] = organism: Cavia porcellus; experiment: Effect on the frequency rate of spontaneously beating atria from Reserpine-treated guinea pigs as percentage variation from the control at concentration of 10E-5 M; type: functional
How it was run: (§2)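 Atria from reserpine-treated guinea pigs (reserpine 2 mg/kg ip, 48 and 24 h before death; only tyramine-unresponsive preparations used). Bath solution at 29 °C, gassed 95% O2/5% CO2, pH 7.5, resting tension […]. After 90 min equilibration, compound added cumulatively, 5 min per concentration. Isometric developed-tension amplitude or beating rate given as % variation from untreated control. Mean ± SEM, 6-10 assays.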

[3] = organism: Cavia porcellus; experiment: Effect on the contractile force of spontaneously beating atria from Reserpine-treated guinea pigs as percentage variation from the control at concentration of 10E-6 M; type: functional; how it was run: as §2
[4] = organism: Cavia porcellus; experiment: Ionotropic Response to 8-Phenyltheophylline (3 x 10E-6 M) in Electrically driven Left atrium from Resperpine-Treated Guinea pigs at the concentration of 10E-4 M; type: functional, Cardiac atrium
How it was run: (§3)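 Guinea pigs pretreated with reserpine (2 mg/kg ip) 48 and 24 h before sacrifice; atria unresponsive to tyramine (2 µg/mL) used. Left atrium electrically driven, in oxygenated salt solution (95% O2/5% CO2, pH 7.5, 29 °C), resting tension […], isometric developed tension. 90 min equilibration; test agent present while cumulative 8-phenyltheophylline curves run, 5 min per concentration; % variation from control; mean ± SEM, four assays.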

[5] = organism: Cavia porcellus; experiment: Inotropic effect in electrically driven left atrium from reserpine-treated guinea pigs at concentration of 10E-5 M; type: functional, Cardiac atrium
How it was run: (§4)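 Electrically driven left atrium from reserpine-treated guinea pigs (tyramine-unresponsive), 29 °C, pH 7.5, resting tension […], 90 min equilibration. Compound dissolved in DMSO and added cumulatively, 5 min per step. Where used, adenosine deaminase was preincubated 20 min, and basal force was taken after ADA addition. Developed tension given as % change over control. Mean ± SEM of six assays.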

[6] = organism: Cavia porcellus; experiment: Ionotropic Response to 8-Phenyltheophylline (3 x 10E-6 M) in Electrically driven Left atrium from Resperpine-Treated Guinea pigs at the concentration of 3 x 10E-5 M; type: functional, Cardiac atrium; how it was run: as §3
[7] = organism: Cavia porcellus; experiment: Ionotropic Response to 8-Phenyltheophylline (3 x 10E-6 M) in Electrically driven Left atrium from Resperpine-Treated Guinea pigs at the concentration of 3 x 10E-4 M; type: functional, Cardiac atrium; how it was run: as §3
[8] = organism: Cavia porcellus; experiment: Effect on the contractile force of spontaneously beating atria from Reserpine-treated guinea pigs as percentage variation from the control at concentration of 3 x 10E-4 M; type: functional; how it was run: as §2
[9] = organism: Cavia porcellus; experiment: Inotropic effect in electrically driven left atrium from reserpine-treated guinea pigs at concentration of 3 x 10E-6 M; type: functional, Cardiac atrium; how it was run: as §4
[10] = organism: Cavia porcellus; experiment: Effect on the frequency rate of spontaneously beating atria from Reserpine-treated guinea pigs as percentage variation from the control at concentration of 10E-3 M; type: functional; how it was run: as §2
[11] = biological target: T1, Adenosine receptor A1 (Cavia porcellus, UniProt P47745); experiment: Inhibition of [3H]-CHA binding to Adenosine A1 receptor in guinea pig heart
T1 sequence (P47745 whole entry): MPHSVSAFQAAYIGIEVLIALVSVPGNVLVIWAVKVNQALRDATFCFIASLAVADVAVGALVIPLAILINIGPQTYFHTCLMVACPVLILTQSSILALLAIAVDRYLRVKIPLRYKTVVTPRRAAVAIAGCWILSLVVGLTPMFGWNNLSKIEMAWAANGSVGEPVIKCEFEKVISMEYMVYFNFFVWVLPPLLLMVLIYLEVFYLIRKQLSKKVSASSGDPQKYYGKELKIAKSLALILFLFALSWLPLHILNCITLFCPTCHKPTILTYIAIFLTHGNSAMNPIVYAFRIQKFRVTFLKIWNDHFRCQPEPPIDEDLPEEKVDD
How it was run: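 Guinea pig heart membranes prepared in 50 mM Tris-HCl pH 7.4 and pretreated with adenosine deaminase 2 IU/mL for 30 min at 37 °C. Incubated with 1 nM [3H]CHA, membranes from 15 mg tissue, 120 min at 23 °C. Bound ligand separated by GF/B filtration; nonspecific binding defined with (R)-PIA. Six concentrations tested in triplicate; IC50 by probit analysis.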

[12] = organism: Cavia porcellus; experiment: Ionotropic Response to 8-Phenyltheophylline (10E-5) in Electrically driven Left atrium from Resperpine-Treated Guinea pigs at the concentration of 3 x 10E-4 M; type: functional, Cardiac atrium; how it was run: as §1
[13] = organism: Cavia porcellus; experiment: Effect on the contractile force of spontaneously beating atria from Reserpine-treated guinea pigs as percentage variation from the control at concentration of 3 x 10E-5 M; type: functional; how it was run: as §2
[14] = organism: Cavia porcellus; experiment: Ionotropic Response to 8-Phenyltheophylline (10E-4) in Electrically driven Left atrium from Resperpine-Treated Guinea pigs at the concentration of 3 x 10E-4 M; type: functional, Cardiac atrium; how it was run: as §1
[15] = organism: Cavia porcellus; experiment: Ionotropic Response to 8-Phenyltheophylline (3 x 10E-5 M) in Electrically driven Left atrium from Resperpine-Treated Guinea pigs at the concentration of 3 x 10E-5 M; type: functional, Cardiac atrium; how it was run: as §3
[16] = organism: Cavia porcellus; experiment: Effect on the frequency rate of spontaneously beating atria from Reserpine-treated guinea pigs as percentage variation from the control at concentration of 10E-6 M; type: functional; how it was run: as §2
[17] = organism: Cavia porcellus; experiment: Ionotropic Response to 8-Phenyltheophylline in Electrically driven Left atrium from Resperpine-Treated Guinea pigs at the concentration of 3 x 10E-5 M; type: functional, Cardiac atrium; how it was run: as §3
[18] = organism: Cavia porcellus; experiment: Compound was evaluated for its effect on the frequency rate of spontaneously beating atria from Reserpine-treated guinea pigs as percentage variation from the control at concentration of 3 x 10E-4 M; type: functional; how it was run: as §2
[19] = organism: Cavia porcellus; experiment: Ionotropic Response to 8-Phenyltheophylline (3 x 10E-5 M) in Electrically driven Left atrium from Resperpine-Treated Guinea pigs at the concentration of 3 x 10E-4 M; type: functional, Cardiac atrium; how it was run: as §3
[20] = organism: Cavia porcellus; experiment: Compound was evaluated for its effect on the frequency rate of spontaneously beating atria from Reserpine-treated guinea pigs as percentage variation from the control at concentration of 3 x 10E-5 M; type: functional; how it was run: as §2
[21] = organism: Cavia porcellus; experiment: Inotropic effect in electrically driven left atrium from reserpine-treated guinea pigs at concentration of 10E-6 M; type: functional, Cardiac atrium; how it was run: as §4
[22] = organism: Cavia porcellus; experiment: Inotropic effect in electrically driven left atrium from reserpine-treated guinea pigs at concentration of 10E-4 M; type: functional, Cardiac atrium; how it was run: as §4
[23] = organism: Cavia porcellus; experiment: Ionotropic Response to 8-Phenyltheophylline (3 x 10E-5 M) in Electrically driven Left atrium from Resperpine-Treated Guinea pigs at the concentration of 10E-4 M; type: functional, Cardiac atrium; how it was run: as §3
[24] = organism: Cavia porcellus; experiment: Ionotropic Response to 8-Phenyltheophylline (10e-5 M)in Electrically driven Left atrium from Resperpine-Treated Guinea pigs at the concentration of 3 x 10E-5 M; type: functional, Cardiac atrium; how it was run: as §1
[25] = organism: Cavia porcellus; experiment: Ionotropic Response to 8-Phenyltheophylline (10e-4 M) in Electrically driven Left atrium from Resperpine-Treated Guinea pigs at the concentration of 3 x 10E-5 M; type: functional, Cardiac atrium; how it was run: as §1
[26] = organism: Cavia porcellus; experiment: Effect on the contractile force of spontaneously beating atria from Reserpine treated guinea pigs as percentage variation from the control at concentration of 10E-4 M; type: functional; how it was run: as §2
[27] = organism: Cavia porcellus; experiment: Ionotropic Response to 8-Phenyltheophylline in Electrically driven Left atrium from Resperpine-Treated Guinea pigs at the concentration of 3 x 10E-4 M; type: functional, Cardiac atrium; how it was run: as §3
[28] = organism: Cavia porcellus; experiment: Inotropic effect in electrically driven left atrium from reserpine-treated guinea pigs at concentration of 3 x 10E-4 M; type: functional, Cardiac atrium; how it was run: as §4
[29] = organism: Cavia porcellus; experiment: Effect on the contractile force of spontaneously beating atria from Reserpine-treated guinea pigs as percentage variation from the control at concentration of 3 x 10E-6 M; type: functional; how it was run: as §2
[30] = organism: Cavia porcellus; experiment: Effect on the contractile force of spontaneously beating atria from Reserpine-treated guinea pigs as percentage variation from the control at concentration of 10E-5 M; type: functional; how it was run: as §2
[31] = organism: Cavia porcellus; experiment: Compound was evaluated for its effect on the frequency rate of spontaneously beating atria from Reserpine-treated guinea pigs as percentage variation from the control at concentration of 3 x 10E-6 M; type: functional; how it was run: as §2
[32] = organism: Cavia porcellus; experiment: Inotropic effect in electrically driven left atrium from reserpine-treated guinea pigs at concentration of 10E-3 M; type: functional, Cardiac atrium; how it was run: as §4
[33] = organism: Cavia porcellus; experiment: Effect on the contractile force of spontaneously beating atria from Reserpine-treated guinea pigs as percentage variation from the control at concentration of 10E-3 M; type: functional; how it was run: as §2
[34] = organism: Cavia porcellus; experiment: Inotropic effect in electrically driven left atrium from reserpine-treated guinea pigs at concentration of 3 x 10E-5 M; type: functional, Cardiac atrium; how it was run: as §4
[35] = organism: Cavia porcellus; experiment: Ionotropic Response to 8-Phenyltheophylline in Electrically driven Left atrium from Resperpine-Treated Guinea pigs at the concentration of 10E-4 M; type: functional, Cardiac atrium; how it was run: as §3
[36] = organism: Cavia porcellus; experiment: Effect on the frequency rate of spontaneously beating atria from Reserpine-treated guinea pigs as percentage variation from the control at concentration of 10E-4 M; type: functional; how it was run: as §2
[37] = organism: Cavia porcellus; experiment: Ionotropic Response to 8-Phenyltheophylline (10e-5 M) in Electrically driven Left atrium from Resperpine-Treated Guinea pigs at the concentration of 10E-4 M; type: functional, Cardiac atrium; how it was run: as §1

## COC(=O)c1cnc(N(C)C)nc1Cc1ccccc1
[1]
  Variation: 19%
[2]
  Variation: 0%
[3]
  Variation: 0%
[4]
  Variation: -4.34%
[5]
  Variation: 7.45%
[6]
  Variation: 8.79%
[7]
  Variation: -28.9%
[8]
  Variation: -55.28%
[9]
  Variation: 4.85%
[10]
  Variation: -100%
[11]
  IC50: 21.3 µM
[12]
  Variation: -22.2%
[13]
  Variation: -6.54%
[14]
  Variation: -6.66%
[15]
  Variation: 14.9%
[16]
  Variation: 0%
[17]
  Variation: -6.66%
[18]
  Variation: -55.15%
[19]
  Variation: -11%
[20]
  Variation: -8.03%
[21]
  Variation: 0%
[22]
  Variation: -14.2%
[23]
  Variation: 2.72%
[24]
  Variation: 11%
[25]
  Variation: 20.2%
[26]
  Variation: -13.54%
[27]
  Variation: -33.52%
[28]
  Variation: -48.3%
[29]
  Variation: 5.83%
[30]
  Variation: 8.97%
[31]
  Variation: 0%
[32]
  Variation: -100%
[33]
  Variation: -100%
[34]
  Variation: -5.21%
[35]
  Variation: -9.37%
[36]
  Variation: -16.06%
[37]
  Variation: -3.33%
